Assay results from ChEMBL document CHEMBL4000247, “Carbonic anhydrases activation with 3-amino-1H-1,2,4-triazole-1-carboxamides: Discovery of subnanomolar isoform II activators” (Bioorg Med Chem, 2017).

Tests used:
[1] = biological target: Carbonic anhydrase 1 (Homo sapiens) (UniProt P00915); assay: Activation of recombinant human carbonic anhydrase 1 incubated for 15 mins prior to testing by stopped flow CO2 hydrase assay
In short: (§1)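 CO2 hydration followed 5–10 s in stopped-flow instrument; phenol red 0.2 mM read at 557 nm; 10 mM HEPES pH 7.4, 0.1 M NaClO4 for ionic strength; saturated CO2 solutions in water at 25°C as substrate. Activator stocks 10 mM in assay buffer, diluted down to 0.01 nM; enzyme and activator preincubated 15 min at room temperature. Activation constant from competitive steady-state equation.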

[2] = biological target: Carbonic anhydrase 2 (Homo sapiens) (UniProt P00918); assay: Activation of recombinant human carbonic anhydrase 2 incubated for 15 mins prior to testing by stopped flow CO2 hydrase assay; in short: as §1

Carbonic anhydrase 1 (Homo sapiens), sequence (P00915 2-261 limits assumed): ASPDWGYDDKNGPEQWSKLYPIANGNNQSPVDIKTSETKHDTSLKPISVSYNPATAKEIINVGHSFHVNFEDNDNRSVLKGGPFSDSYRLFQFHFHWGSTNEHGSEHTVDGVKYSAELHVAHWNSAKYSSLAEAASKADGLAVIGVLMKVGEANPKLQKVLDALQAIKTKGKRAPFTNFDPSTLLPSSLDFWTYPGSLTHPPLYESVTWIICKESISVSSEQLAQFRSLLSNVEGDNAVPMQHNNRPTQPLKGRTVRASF

| SMILES | KA [1] | KA [2] |
| --- | --- | --- |
| O=C(O)c1ncn(C(=O)NCCCCCCNC(=O)n2cnc(C(=O)O)n2)n1 | 13.7 nM | 6700 nM |
| Nc1ncn(C(=O)NCCCCCCNC(=O)n2cnc(N)n2)n1 | 42 nM | 14.6 nM |
| Nc1ncn(C(=O)NCCCCCCCCNC(=O)n2cnc(N)n2)n1 | 11.1 nM | 65 nM |
| CCCCCCCCCCCCCCCCCCNC(=O)n1cnc(N)n1 | 987 nM | 1680 nM |
| CCCCNC(=O)n1cnc(N)n1 | 6.1 nM | 1.7 nM |
| Nc1ncn(C(=O)NCCCCCCCCCCCCNC(=O)n2cnc(N)n2)n1 | 982 nM | 79 nM |
| CC1(C)CC(NC(=O)n2cnc(N)n2)CC(C)(CNC(=O)n2cnc(N)n2)C1 (stereo not drawn) | 993 nM | 1570 nM |
| CCCCCCNC(=O)n1cnc(N)n1 | 123 nM | 345 nM |

Continued, values first:

| KA [1] | KA [2] | SMILES |
| --- | --- | --- |
| 0.81 nM | 14.1 nM | Nc1ncn(C(=O)Nc2ccc(-c3ccc(NC(=O)n4cnc(N)n4)cc3)cc2)n1 |
| 65 nM | 0.12 nM | Nc1ncn(C(=O)Nc2ccc(NC(=O)n3cnc(N)n3)cc2)n1 |
| 0.94 nM | 0.05 nM | Nc1ncn(C(=O)Nc2ccc(Cc3ccc(NC(=O)n4cnc(N)n4)cc3)cc2)n1 |
| 74 nM | 91 nM | Nc1ncn(C(=O)NCCCCNC(=O)n2cnc(N)n2)n1 |
| 637 nM | 1680 nM | COc1cc(-c2ccc(NC(=O)n3cnc(N)n3)c(OC)c2)ccc1NC(=O)n1cnc(N)n1 |
| 4.2 nM | 826 nM | Cc1ccc(NC(=O)n2cnc(N)n2)cc1NC(=O)n1cnc(N)n1 |
